Experimental data as given in ChEMBL document CHEMBL4354867, “Validation and Characterization of Five Distinct Novel Inhibitors of Human Cytomegalovirus” (J Med Chem, 2020).
Calls of active or inactive are those of the source. No cut-off for these calls is given here.

How the values were obtained:
HFF = experiment: Cytotoxicity against human HFF cells assessed as reduction in cell viability incubated for 72 hrs or 10 days by MTT assay; type: cell-based
Procedure, shortened: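 MTT assay on uninfected cells exposed to compound for 72 h or 8–10 days, matching the antiviral assay durations. MTT (5 mg/mL stock in PBS) added, then 2–3 h at 37 °C. Formazan absorbance read at 560 nm.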

Human betaherpesvirus 5 [1] = experiment: Antiviral activity against GCV-resistant HCMV Towne infected in human HFF cells assessed as reduction in plaque formation treated with compound following viral infection and incubated for 8 to 10 days by crystal violet staining based assay; type: functional, organism-based; details: Human betaherpesvirus 5, strain Towne
Human betaherpesvirus 5 [2] = experiment: Inhibition of viral protein expression in HCMV Towne infected in human HFF cells assessed as reduction in IE1 expression at 0.1 to 10 uM treated with compound following viral infection at MOI of 1 PFU/cell measured at 72 hrs post infection by Western blot analysis; type: functional, organism-based; details: strain Towne
Procedure, shortened: (§1)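 HFFs infected with HCMV Towne (MOI 1), then treated with compound. Lysates taken at 72 hpi, equal protein loaded on 8–10% Tris-glycine SDS-PAGE and transferred to PVDF. Primary antibodies overnight at 4 °C, HRP secondary, chemiluminescent detection; β-actin as loading control.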

Human betaherpesvirus 5 [3] = experiment: Antiviral activity against HCMV TB40 infected in human HFF cells assessed as reduction in plaque formation treated with compound following viral infection and incubated for 8 to 10 days by crystal violet staining based assay; type: functional, organism-based; details: Human betaherpesvirus 5, TB40, HFF
Human betaherpesvirus 5 [4] = experiment: Antiviral activity against HCMV Towne infected in human HFF cells assessed as reduction in viral DNA yields in the supernatant at 1.5 uM treated with compound following viral infection at MOI of 0.1 PFU/cell by US17 real time PCR analysis; type: functional, organism-based; details: strain Towne
Procedure, shortened: (§2)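 At set time points supernatants were harvested and cells lysed for DNA. Cell-associated viral DNA and supernatant viral DNA quantified by real-time PCR targeting a 151-bp conserved US17 region.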

Human alphaherpesvirus 2 = experiment: Antiviral activity against HSV 2 infected in African green monkey Vero cells assessed as reduction in plaque formation incubated for 36 hrs by crystal violet staining based assay; type: functional, organism-based; details: vero
Procedure, shortened: (§3)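 Plaque reduction in Vero cells: virus adsorbed 60 min, then compound added in a carboxymethylcellulose overlay. Plaques counted after 36 h by crystal violet staining.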

Human betaherpesvirus 5 [5] = experiment: (§4) Antiviral activity against pp28-luciferase expressing HCMV Towne infected in human HFF cells assessed as reduction in viral replication treated with compound at 24 hrs post viral infection at MOI of 1 PFU/cell and measured after 3 days by luciferase reporter gene assay; type: functional, organism-based; details: strain Towne
Procedure, shortened: (§5)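 Time-of-addition in HFFs infected with HCMV Towne (MOI 1). Add-on: compound added at 0, 6, 24 or 48 hpi. Removal: compound added right after infection and washed out after 0, 6, 24 or 48 h. Luciferase read at 72 hpi.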

Human betaherpesvirus 5 [6] = experiment: Inhibition of viral protein expression in HCMV Towne infected in human HFF cells assessed as reduction in UL84 expression at 0.1 to 10 uM treated with compound following viral infection at MOI of 1 PFU/cell measured at 72 hrs post infection by Western blot analysis; type: functional, organism-based; details: strain Towne; procedure, shortened: as §1
Human betaherpesvirus 5 [7] = experiment: Inhibition of viral protein expression in HCMV Towne infected in human HFF cells assessed as reduction in pp65 expression at 0.1 to 10 uM treated with compound following viral infection at MOI of 1 PFU/cell measured at 72 hrs post infection by Western blot analysis; type: functional, organism-based; details: strain Towne
Procedure, shortened: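 Lysates taken at 72 hpi, equal protein run on SDS-PAGE and transferred to PVDF. Immunoblot for viral proteins (IE1/2, UL84, UL44, pp65) with β-actin as loading reference, chemiluminescent detection.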

Human betaherpesvirus 5 [8] = experiment: Antiviral activity againstpp28-luciferase expressing HCMV Towne infected in human HFF cells assessed as reduction in viral replication treated with compound following viral infection at MOI of 1 PFU/cells measured after 3 days in presence of GCV by luciferase reporter gene assay; type: functional, organism-based; details: Human betaherpesvirus 5, strain Towne, 72 h
Procedure, shortened: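 HFFs in 96-well plates were infected with pp28-luciferase Towne HCMV, in which luciferase is driven by the UL99 late promoter, at MOI 1. A dose-response of each drug alone gave its EC₅₀. Combinations started at twice each EC₅₀ in DMEM with 4% FBS, followed by two-fold serial dilutions, and were added after infection. Luciferase was read in cell lysates at 72 hpi. The Bliss ratio is observed over expected inhibition.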

Human betaherpesvirus 5 [9] = experiment: Antiviral activity against pp28-luciferase harboring UL97 C607Y mutant expressing GCV-resistant HCMV Towne infected in human HFF cells assessed as reduction in viral replication at 0.5 to 3 uM treated with compound following viral infection at MOI of 0.1 PFU/cell and measured at 72 hrs post infection by luciferase reporter gene assay; type: functional, organism-based; details: strain Towne
Procedure, shortened: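 HFFs infected with GCV-resistant pp28-luciferase Towne (MOI 0.1), then treated with a compound dilution series. Luciferase, driven by the UL99 late promoter, read in cell lysates at 72 hpi. Data are mean ± SD of triplicates from a single experiment.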

Human betaherpesvirus 5 [10] = experiment: Antiviral activity against HCMV Towne infected in human HFF cells assessed as reduction in plaque formation treated with compound following viral infection and incubated for 8 to 10 days by crystal violet staining based assay; type: functional, organism-based; details: Human betaherpesvirus 5, strain Towne
Human alphaherpesvirus 1 = experiment: Antiviral activity against HSV 1 infected in African green monkey Vero cells assessed as reduction in plaque formation incubated for 36 hrs by crystal violet staining based assay; type: functional, organism-based; details: vero; procedure, shortened: as §3
Human betaherpesvirus 5 [11] = experiment: as §4, with “immediately after” for “at 24 hrs post”, “PFU/cell followed by compound washout after 6 hrs” for “PFU/cell”; type: functional; details: strain Towne; procedure, shortened: as §5
Human gammaherpesvirus 4 = experiment: Antiviral activity against EBV infected in human AKATA cells assessed as reduction in IgG-induced lytic virus replication measured at 48 hrs post-lytic induction by qRT-PCR analysis; type: functional, organism-based; details: human gammaherpesvirus 4, 48 h; read-out: EC50
Human betaherpesvirus 5 [12] = experiment: Antiviral activity against HCMV TB40 infected in human HFF cells assessed as reduction in plaque formation at 0.1 to 3 uM treated with compound following viral infection at […] measured after 8 days by crystal violet staining analysis; type: functional, organism-based
Procedure, shortened: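 HFFs (2 × 10⁵/well) infected with HCMV TB40 at about 100 plaques/well for 90 min. Inoculum removed, then DMEM with 0.5% CMC, 4% FBS and compound added. Incubated at 37 °C; plaques stained with crystal violet and counted at 8 dpi. Experiment repeated three times; one representative shown.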

Human betaherpesvirus 5 [13] = experiment: Antiviral activity against HCMV Towne infected in human HFF cells assessed as reduction in plaque formation treated with compound following viral infection at MOI of 1 PFU/cell and measured at 10 days post-infection in presence of letermovir by crystal violet staining based assay; type: functional, organism-based; details: Human betaherpesvirus 5, strain Towne, 240 h
Human betaherpesvirus 5 [14] = experiment: Antiviral activity against HCMV Towne infected in human HFF cells assessed as reduction in viral DNA replication at 1.5 uM treated with compound following viral infection at MOI of 0.1 PFU/cell by US17 real time PCR analysis; type: functional, organism-based; details: strain Towne; procedure, shortened: as §2
Human betaherpesvirus 5 [15] = experiment: Inhibition of viral protein expression in HCMV Towne infected in human HFF cells assessed as reduction in IE2 expression at 0.1 to 10 uM treated with compound following viral infection at MOI of 1 PFU/cell measured at 72 hrs post infection by Western blot analysis; type: functional, organism-based; details: strain Towne; procedure, shortened: as §1
Human betaherpesvirus 5 [16] = experiment: Inhibition of viral protein expression in HCMV Towne infected in human HFF cells assessed as reduction in UL44 expression at 0.1 to 10 uM treated with compound following viral infection at MOI of 1 PFU/cell measured at 72 hrs post infection by Western blot analysis; type: functional, organism-based; details: strain Towne; procedure, shortened: as §1
[17] = Antiviral activity against Mouse Cytomegalovirus Smith (ATCC VR-1399) infected in mouse MEF cells assessed as reduction in plaque formation measured after 3 days by crystal violet staining based assay; type: functional, cell-based, Murine cytomegalovirus (strain Smith); details: mef
Procedure, shortened: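 Plaque reduction with MCMV Smith in mouse embryonic fibroblasts, with compound in a carboxymethylcellulose overlay. Assay ended at 3 days and plaques counted after crystal violet staining.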

Nc1nc(O)c2ncn(COC(CO)CO)c2n1 [GANCICLOVIR] gave a CC50 (HFF) greater than 200000 nM.

For Nc1c(S(=O)(=O)c2cccs2)c2nc3ccccc3nc2n1Cc1ccccc1, the EC50 (Human betaherpesvirus 5 [1]) was 260 nM, the inhibition (Human betaherpesvirus 5 [2]) was “Active” and the EC50 (Human betaherpesvirus 5 [3]) was 330 nM. The CC50 (HFF) was greater than 250000 nM, the Activity (Human betaherpesvirus 5 [4]) was “Active” and the EC50 (Human alphaherpesvirus 2) was “Not Active”. For the same compound, the Activity (Human betaherpesvirus 5 [5]) was “inactive”, the inhibition (Human betaherpesvirus 5 [6]) was “Active” and the inhibition (Human betaherpesvirus 5 [7]) was “Active”. The EC50 (Human betaherpesvirus 5 [8]) was 570 nM, the Activity (Human betaherpesvirus 5 [9]) was “Active” and the EC50 (Human betaherpesvirus 5 [10]) was 390 nM. For the same compound, the EC50 (Human alphaherpesvirus 1) was “Not Active”, the Activity (Human betaherpesvirus 5 [11]) was “Active” and the EC50 (Human gammaherpesvirus 4) was greater than 10000 nM. For the same compound, the Activity (Human betaherpesvirus 5 [12]) was “Active”, the EC50 (Human betaherpesvirus 5 [13]) was 130 nM and the Activity (Human betaherpesvirus 5 [14]) was “Active”. For the same compound, the inhibition (Human betaherpesvirus 5 [15]) was “Active”, the inhibition (Human betaherpesvirus 5 [16]) was “Active” and the EC50 [17] was “Not Active”.
